Source: paper PMC10903085 (Neurotherapeutics, 2023)
Entries after “also recorded” stand apart in the source; their conditions may differ.

Assays:
[1] = Metabolic stability in mouse liver microsomes; assay type: in vitro ADME
primary rat neurons = test: Modified MTT assay of Aβ toxicity in primary neurons; assay type: cell-based; conditions: compound 0.3, 3 or 15 μM, 90-min pretreatment, 2.5 μM Aβ, 24 h
[2] = Oral administration, brain and plasma concentrations; assay type: in vivo, mouse; conditions: male CD1 mice, PO 5 mg/kg, 1 h, 2 h, 4 h post-treatment
In short: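 Male CD1 mice received test compound orally at 5 mg/kg, formulated at 1 mg/mL in 10 % NMP, 60 % PEG400 and 30 % saline. Brain and plasma levels were measured by HPLC-MS at 1, 2 and 4 h after dosing, and the brain/plasma ratio was taken from these.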

Tau-Fyn interaction = test: Endogenous Tau-Fyn PLA in primary neurons; assay type: cell-based, rat; conditions: 24 h
In short: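 Rat hippocampal neurons (E19 Sprague-Dawley embryos) grown on coated coverslips to DIV20, treated with test compound or vehicle, and fixed in PFA 24 h later. Cells were permeabilised in 0.25 % Triton X-100 and blocked in 5 % NGS. Tau (1:1000) and Fyn (1:250) antibodies were applied overnight at 4 °C, then Duolink PLA was run. Thresholded puncta were counted from 5–7 images per coverslip and normalised to vehicle slides; analysis was blinded.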

Tau = test: Western blot of Tau levels in primary neurons; assay type: cell-based, rat; conditions: 15 μM, 24 h
In short: (§1)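 Rat primary neurons at DIV13 were treated with 15 μM test compound or vehicle for 24 h. They were lysed in Tris/NaCl/EDTA buffer containing SDS, Triton and deoxycholate. 5 μg protein (Bradford) was run on 4–12 % bis-tris/MOPS gels and blotted to PVDF. Blots were probed overnight at 4 °C for Fyn (1:1000), then GAPDH (1:5000), stripped and reprobed for Tau (1:10,000). Infrared detection was used, with densitometry.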

Fyn [3] = test: Western blot of Fyn levels in primary neurons; assay type: cell-based, rat; conditions: 15 μM, 24 h
In short: as §1

97 kinases = test: Eurofins DiscoverX ScanEDGE kinase panel; assay type: binding; conditions: 3 μM; activity defined as <35 % of control
Fyn [4] = molecular target: Fyn (Homo sapiens, UniProt P06241); test: Custom kinase panel for Fyn; assay type: binding; conditions: 3 μM; activity defined as <35 % of control
Fyn (Homo sapiens, UniProt P06241), sequence (P06241 whole entry): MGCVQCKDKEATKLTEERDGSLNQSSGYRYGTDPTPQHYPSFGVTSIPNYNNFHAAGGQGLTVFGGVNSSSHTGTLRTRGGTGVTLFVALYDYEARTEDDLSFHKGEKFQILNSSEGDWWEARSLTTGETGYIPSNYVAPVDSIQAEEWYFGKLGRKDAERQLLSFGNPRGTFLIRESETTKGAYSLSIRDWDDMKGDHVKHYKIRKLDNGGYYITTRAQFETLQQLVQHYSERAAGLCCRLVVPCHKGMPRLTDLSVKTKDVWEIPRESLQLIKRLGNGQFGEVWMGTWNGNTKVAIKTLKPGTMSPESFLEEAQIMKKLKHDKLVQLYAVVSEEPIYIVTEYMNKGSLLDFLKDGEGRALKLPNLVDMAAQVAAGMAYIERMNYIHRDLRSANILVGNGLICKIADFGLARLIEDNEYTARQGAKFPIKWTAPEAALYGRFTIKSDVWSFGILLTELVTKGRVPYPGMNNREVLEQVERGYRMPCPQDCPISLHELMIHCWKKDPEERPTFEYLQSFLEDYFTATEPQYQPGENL

FynSH3 = FynSH3 (Homo sapiens, UniProt P06241); test: Isothermal titration calorimetry with FynSH3; assay type: binding; conditions: 25 °C
FynSH3, sequence (P06241 82-143 limits assumed): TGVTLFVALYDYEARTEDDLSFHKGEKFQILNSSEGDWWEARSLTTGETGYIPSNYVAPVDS
In short: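 Purified human FynSH3 from E. coli was dialysed at 4 °C into 20 mM Tris, 150 mM NaCl, pH 8.0, quantified by A280 and brought to 5 % DMSO. The cell held ~120 μM FynSH3 and the syringe 1 mM test compound. Sixteen 2.5 μL injections were made at 25 °C. Titrant-into-buffer heat was used as background, and data were fitted to a one-set-of-sites model.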

Tau-PxxP5/6 = Tau-PxxP5/6 (Homo sapiens, UniProt P10636); test: Isothermal titration calorimetry with Tau-PxxP5/6 peptide; assay type: binding; conditions: 25 °C
In short: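 Calorimetric titration at 25 °C in 5 % DMSO. About 120 μM Tau-PxxP5/6 peptide sat in the cell and 1 mM test compound in the syringe. Sixteen 2.5 μL injections were made. Mixing heat from titrant into buffer alone was used as background, and the normalised heat was fitted to a one-set-of-sites model.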

Tau-FynSH3 interaction [5] = molecular target: T1, Tau-FynSH3 interaction (Homo sapiens, UniProt P10636); test: Tau-Flag PLA, Tau-FynSH3 in HEK-293 cells; assay type: cell-based; conditions: HEK293, read-out: Inhibition of Tau-FynSH3 interaction (PLA)
T1 sequence (P10636 1-441 isoform P10636-8): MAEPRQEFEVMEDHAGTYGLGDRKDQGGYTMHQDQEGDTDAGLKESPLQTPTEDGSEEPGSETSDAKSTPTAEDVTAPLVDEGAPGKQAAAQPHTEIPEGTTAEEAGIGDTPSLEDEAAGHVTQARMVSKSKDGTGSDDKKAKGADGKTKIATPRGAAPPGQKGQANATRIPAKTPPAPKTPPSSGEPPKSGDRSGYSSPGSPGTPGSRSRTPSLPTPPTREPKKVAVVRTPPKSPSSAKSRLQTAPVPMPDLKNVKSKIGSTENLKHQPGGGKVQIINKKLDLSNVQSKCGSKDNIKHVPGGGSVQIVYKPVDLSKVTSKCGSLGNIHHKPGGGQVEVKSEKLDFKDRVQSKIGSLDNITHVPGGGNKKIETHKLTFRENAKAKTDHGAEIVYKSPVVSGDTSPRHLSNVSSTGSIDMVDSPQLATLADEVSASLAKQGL
In short: (§2)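 HEK-293 cells on PDL/laminin coverslips in DMEM with 10 % FBS were co-transfected (Fugene) with 125 ng human 4R2N Tau-mKate2 and 500 ng GST-SH3-Flag plasmid for the relevant SH3 domain. After 24 h, test compound was added at 15 μM final, and cells were fixed 24 h later. PLA used Tau (1:1000) and Flag (1:1000) antibodies, with puncta quantified by thresholding.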

Tau-LckSH3 interaction = Tau-LckSH3 interaction (Homo sapiens, UniProt P10636); test: Tau-Flag PLA, Tau-LckSH3 in HEK-293 cells; assay type: cell-based; conditions: 15 μM
Tau-LckSH3 interaction, sequence (P10636 1-441 isoform P10636-8): as above
In short: as §2

Tau-BIN1SH3 interaction = Tau-BIN1SH3 interaction (Homo sapiens, UniProt P10636); test: Tau-Flag PLA, Tau-BIN1SH3 in HEK-293 cells; assay type: cell-based; conditions: 15 μM
Tau-BIN1SH3 interaction, sequence (P10636 1-441 isoform P10636-8): as above
In short: as §2

Tau-SrcSH3 interaction = Tau-SrcSH3 interaction (Homo sapiens, UniProt P10636); test: Tau-Flag PLA, Tau-SrcSH3 in HEK-293 cells; assay type: cell-based; conditions: 15 μM
Tau-SrcSH3 interaction, sequence (P10636 1-441 isoform P10636-8): as above
In short: as §2

Tau-tubulin interaction = test: Tau-tubulin PLA in untransfected HEK-293 cells; assay type: cell-based, human; conditions: 15 μM, 24 h
In short: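 Untransfected HEK-293 cells were grown 48 h, then exposed to 15 μM test compound for 24 h and fixed. PLA for endogenous Tau–α-tubulin proximity used Tau (1:1000) and α-tubulin (1:2000) primary antibodies, with the permeabilisation, blocking, probe, ligation and amplification steps of the neuronal PLA.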

primary neurons = test: Multi-electrode array, Aβ-induced network hyperexcitability; assay type: cell-based, rat; conditions: 1 h pretreatment, 500 nM Aβ oligomers, 4 h
Tau-FynSH3 interaction [6] = molecular target: T1, Tau-FynSH3 interaction; test: Tau-FynSH3 AlphaScreen; assay type: binding; conditions: left-hand phenyl ring removed
[7] = Phase IIa clinical trial, tolerable dose; cited from earlier work
Sam68(PxxP)-FynSH3 = conditions: cited from earlier work
SFK = conditions: cited from earlier work

## O=C(CN1C(=O)CSc2cc(F)ccc21)Nc1nnc(-c2ccccn2)[nH]1 [SRI-39210, 2-(7-fluoro-3-oxo-2,3-dihydro-4H-benzo[b][1,4]thiazin-4-yl)-N-(5-(pyridin-2-yl)-4H-1,2,4-triazol-3-yl)acetamide]
[1]
  half-life: 2.43 h
Primary rat neurons
  Amelioration of Aβ toxicity in modified MTT assay: inhibited Aβ toxicity
[2]
  Detection in plasma and brain after oral administration: able to detect SRI-39210 in plasma, it did not cross the BBB and was not present in brain

## O=C(CN1C(=O)CSc2cc(Cl)ccc21)Nc1nnc(-c2ccccn2)[nH]1 [SRI-39211, 2-(7-chloro-3-oxo-2,3-dihydro-4H-benzo[b][1,4]thiazin-4-yl)-N-(5-(pyridin-2-yl)-4H-1,2,4-triazol-3-yl)acetamide]
Primary rat neurons
  Amelioration of Aβ toxicity in modified MTT assay: inhibited Aβ toxicity

## Cc1ccc2c(c1)SCC(=O)N2CC(=O)Nc1nnc(-c2ccccn2)[nH]1 [SRI-39488, 2-(7-methyl-3-oxo-2,3-dihydro-4H-benzo[b][1,4]thiazin-4-yl)-N-(5-(pyridin-2-yl)-4H-1,2,4-triazol-3-yl)acetamide]
Primary rat neurons
  Amelioration of Aβ toxicity in modified MTT assay: inhibited Aβ toxicity

## O=C(CN1CCSc2ccccc21)Nc1nnc(-c2ccccn2)[nH]1 [SRI-39669, 2-(2,3-dihydro-4H-benzo[b][1,4]thiazin-4-yl)-N-(5-(pyridin-2-yl)-4H-1,2,4-triazol-3-yl)acetamide]
[2]
  Detection in plasma and brain after oral administration: detected in both plasma and brain

## O=C(CN1CCCc2ccccc21)Nc1nnc(-c2ccccn2)[nH]1 [SRI-42654, 2-(3,4-Dihydroquinolin-1(2H)-yl)-N-(5-(pyridin-2-yl)-4H-1,2,4-triazol-3-yl)acetamide]
Primary rat neurons
  Amelioration of Aβ toxicity in modified MTT assay: inhibited Aβ toxicity

## O=C(CN1CCOc2ccccc21)Nc1nnc(-c2ccccn2)[nH]1 [SRI-42667, 2-(2,3-Dihydro-4H-benzo[b][1,4]oxazin-4-yl)-N-(5-(pyridin-2-yl)-4H-1,2,4-triazol-3-yl)acetamide]
Primary rat neurons
  Amelioration of Aβ toxicity in modified MTT assay: ameliorates Aβ toxicity; also recorded: inhibited Aβ toxicity
[2]
  Detection in plasma and brain after oral administration: observed in both plasma and brain
Tau-Fyn interaction; 3 μM
  Reduction of endogenous Tau-Fyn PLA: reduces endogenous Tau-Fyn PLA
Tau-Fyn interaction; 15 μM
  Reduction of endogenous Tau-Fyn PLA: reduces endogenous Tau-Fyn PLA
Tau
  Tau levels: does not reduce
Fyn [3]
  Fyn levels: does not reduce
97 kinases
  Inhibition of any of the 97 kinases: did not inhibit
Fyn [4]
  Inhibition of Fyn kinase: did not inhibit
FynSH3
  Binding to FynSH3 by ITC: did not bind FynSH3
Tau-PxxP5/6
  Interaction with Tau-PxxP5/6 peptide by ITC: no interaction
Tau-FynSH3 interaction [5]
  inhibition at 15 µM: 37%
Tau-LckSH3 interaction
  Inhibition of Tau-LckSH3 interaction (PLA): strongly inhibited
Tau-BIN1SH3 interaction
  Inhibition of Tau-BIN1 SH3 interaction (PLA): moderately inhibited
Tau-SrcSH3 interaction
  Inhibition of Tau-SrcSH3 interaction (PLA): did not significantly inhibit
Tau-tubulin interaction
  Inhibition of Tau-tubulin interaction (PLA): does not inhibit Tau-tubulin interaction
Primary neurons; 3 μM
  Prevention of Aβ-induced network hyperexcitability (MEA): prevented Aβ-induced network hyperexcitability
Primary neurons; 15 μM
  Prevention of Aβ-induced network hyperexcitability (MEA): prevented Aβ-induced network hyperexcitability

## O=C(CN1CCCCC1)Nc1nnc(-c2ccccn2)[nH]1 [SRI-43142, 2-(piperidin-1-yl)-N-(5-(pyridin-2-yl)-4H-1,2,4-triazol-3-yl)acetamide]
Tau-FynSH3 interaction [6]
  Reduction of AlphaScreen activity relative to SRI-39669: 8–10 fold

## O=C(CN1CCOCC1)Nc1nnc(-c2ccccn2)[nH]1 [SRI-43143, 2-Morpholino-N-(5-(pyridin-2-yl)-4H-1,2,4-triazol-3-yl)acetamide]
Tau-FynSH3 interaction [6]
  Reduction of AlphaScreen activity relative to SRI-39669: 8–10 fold

## CN1CCN(CCOc2cc(OC3CCOCC3)c3c(Nc4c(Cl)ccc5c4OCO5)ncnc3c2)CC1 [saracatinib]
[7]
  Clinical benefit in AD: no clinical benefit

## UCS15A
Sam68(PxxP)-FynSH3
  Inhibition of Sam68(PxxP)-FynSH3 interaction: inhibited
SFK
  Inhibition of SFK kinase activity: does not inhibit SFK kinase activity
